From PubChem BioAssay
Compounds with a hit are over-represented: about 1.8% of the library has one in this group of screens.
CHRM5 PAM – human M5 muscarinic receptor positive allosteric modulators, primary screen, CHO-K1 cells, Fluo-8 calcium fluorescence. AID 624038, 2012. activation, % at 3 µM. Muscarinic acetylcholine receptor M5 (Homo sapiens), P08912. hit rate 0.3% among 360,000. CHO-K1 hM5, ACh EC20 PAM; 0% = ACh EC20, 100% = ACh EC100;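 active means activation above the run cutoff, the mean activation of all test compounds plus 3 SD, cut at about 18% in these data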
Target sequence (P08912 whole entry, looked up): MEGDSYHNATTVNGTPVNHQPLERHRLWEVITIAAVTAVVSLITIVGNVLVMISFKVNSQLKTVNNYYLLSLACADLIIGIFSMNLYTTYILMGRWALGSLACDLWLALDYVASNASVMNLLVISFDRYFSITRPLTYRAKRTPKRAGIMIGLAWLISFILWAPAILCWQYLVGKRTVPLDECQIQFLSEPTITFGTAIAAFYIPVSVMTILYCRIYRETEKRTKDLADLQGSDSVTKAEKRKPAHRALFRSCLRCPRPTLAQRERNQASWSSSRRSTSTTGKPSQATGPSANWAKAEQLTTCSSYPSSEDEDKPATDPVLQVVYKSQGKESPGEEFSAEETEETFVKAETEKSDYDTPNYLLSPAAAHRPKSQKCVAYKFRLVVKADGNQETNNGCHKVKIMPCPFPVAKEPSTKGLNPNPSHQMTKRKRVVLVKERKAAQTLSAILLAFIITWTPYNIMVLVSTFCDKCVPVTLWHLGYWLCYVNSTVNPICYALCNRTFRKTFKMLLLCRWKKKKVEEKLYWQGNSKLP
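Replicates: One well per compound, no replicates | System: Human M5 receptor in CHO-K1 cells | Benchmarks: Low control EC20 acetylcholine (0%), high control EC100 acetylcholine (100%) | Probe or stimulus: Acetylcholine, EC20 level | Times: Fluo-8 loading 80 min at 37 °C plus 30 min room temperature | Signal: Intracellular calcium via Fluo-8 fluorescence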
M5 ag – human M5 muscarinic receptor agonists, primary screen, CHO-K1 cells, Fluo-8 calcium fluorescence; hit rate 0.19% among 360,000; Muscarinic acetylcholine receptor M5 (Homo sapiens), P08912; CHO-K1 hM5 cells; 0% DMSO wells, 100% maximal acetylcholine response; activation, % at 3 µM;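 active means activation above the run's mean over test compounds plus 3 SD, cut at about 23% in these data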;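 further: signal is peak over basal fluorescence ratio across the kinetic read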
CHRM4 agonist – human M4 muscarinic receptor agonists, primary screen, CHO-K1 cells, Fluo-8 calcium fluorescence; activation, % at 3 µM; hit rate 0.14% among 360,000; CHO-K1 hM4/Gqi5; vehicle 0%, full acetylcholine response 100%; AID 624127, 2012;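 active means activation above the run mean over all test wells plus 3 SD, cut at about 32% in these data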;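 further: peak over basal fluorescence ratio per well then scaled between controls; 0% = DMSO wells and 100% = acetylcholine at EC100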
CHRM4 antagonist – human M4 muscarinic receptor antagonists, primary screen, CHO cells, Fluo-8 calcium fluorescence | CHO-hM4 cells, ACh EC80 | inhibition, % at 3 µM | hit rate 0.73% among 360,000;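 active means inhibition above its plate's cutoff, the mean inhibition of sample wells plus 3 SD, cut at about 27% in these data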;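 further: 0% = acetylcholine EC80 with DMSO and 100% = DMSO without agonist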
CHRM5 antagonist – human M5 muscarinic receptor antagonists, primary screen, CHO cells, Fluo-8 calcium fluorescence; Muscarinic acetylcholine receptor M5 (Homo sapiens), P08912; CHO-hM5 cells, ACh EC80; inhibition, % at 3 µM; hit rate 0.59% among 360,000;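 active means inhibition above a per-plate cutoff, the mean of that plate's test compounds plus 3 SD, cut at about 27% in these data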;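 further: 0% = acetylcholine EC80 with DMSO and 100% = DMSO without agonist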
M4 PAM – human M4 muscarinic receptor positive allosteric modulators, primary screen, CHO-K1 cells, Fluo-8 calcium fluorescence; hit rate 0.4% among 360,000; CHO-K1 hM4/Gqi5, ACh EC20; 0% = ACh EC20, 100% = maximal ACh; AID 624126, 2012; activation, % at 3 µM;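 active means activation above its plate's cutoff, the mean activation of sample wells plus 3 SD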
* marks the source's active call; other numbers are inactive results.

SMILES	CHRM5 PAM	M5 ag	CHRM4 agonist	CHRM4 antagonist	CHRM5 antagonist	M4 PAM
CC(C)C[C@H]1CN([C@@H](Cc2ccccc2)CN2CCC[C@H]2CN2C(=O)C(=O)NC[C@@H]2Cc2ccc(O)cc2)C(=O)C(=O)N1CC1CCCCC1	4.0	-2.8	-0.3	-0.6	-0.5	4.5
Cc1nc(NC(=O)Nc2ccc(Cl)cc2)sc1C	-5.4	3.8	6.8	28.2*	5.2	-0.1
CCOc1ccc(/C=N/OCC(=O)Nc2ccc3c(c2)OCO3)cc1	-0.3	0.8	5.5	-7.5	3.5	0.1
Brc1ccc(CN2CCN(c3ccccn3)CC2)s1	2.9	-1.1	-1.9	-8.4	-4.8	28.8*
CCOC(=O)c1ccc(NC(=O)c2ccc(C)c(S(=O)(=O)N3CCOCC3)c2)cc1	-16.2	4.5	17.9	38.7*	28.9*	-11.2
CCc1ccc(/C=C2\SC(=S)N(CCCC(=O)N3CCN(C)CC3)C2=O)cc1	-10.7	0.5	7.4	5.6	12.0	-4.5
Nc1[nH]n2c(=O)c3c(nc2c1N=Nc1ccccc1)CCCC3	8.1	-4.5	1.0	10.3	21.0	30.1*
O=C(CN1CCCC1=O)NC1CCCc2c1cnn2-c1cc(F)cc(F)c1 (stereo not drawn)	19.4*	4.2	1.1	-4.4	-6.9	2.8
CNc1cc(C)nc(N2CCOCC2)n1	-18.3	-2.8	12.4	3.4	28.7*	-14.6
Cc1ccc(C(=O)NC(NC(=S)Nc2ccc(S(N)(=O)=O)cc2)C(Cl)(Cl)Cl)cc1 (stereo not drawn)	-8.2	-3.5	3.2	18.1	8.3	-0.3
C[C@H]1CN([C@@H](C)CO)C(=O)CCCn2cc(nn2)CO[C@@H]1CN(C)C(=O)c1ccncc1	-1.8	2.4	1.4	-3.4	9.4	1.5
COc1cc(C2c3cc4c(cc3C(O)C3COCC23)OCO4)cc(OC)c1OC (stereo not drawn)	11.7	6.6	0.4	-3.8	14.3	3.4
O=S(=O)(c1ccc(Cl)cc1)N1CCCC1c1nc2ccccc2s1 (stereo not drawn)	-4.1	-4.6	0.7	-2.1	3.7	2.2
CC(C)CC(=O)N1CCC(N(CCc2ccccc2)Cc2ccccc2)CC1	-1.4	-13.5	-1.1	6.2	6.2	-14.4
COc1ccccc1C(c1c(N)n(C)c(=O)n(C)c1=O)C(C)[N+](=O)[O-] (stereo not drawn)	-15.5	-8.0	1.7	-7.2	27.9*	-0.2
Cc1ccc(N2CC(C(=O)N3CCCCCC3)CC2=O)cc1 (stereo not drawn)	1.4	-3.1	1.1	5.5	-4.2	4.8
O=C(COC(=O)CCS(=O)(=O)c1ccccc1)Nc1ccc(N2CCCCC2)cc1	4.9	1.2	4.2	-10.4	-10.4	23.1*
CC1(C)CC(N2CCN(Cc3ccccc3)CC2)=CC(=[N+]2CCCCC2)C1	5.0	-16.9	0.8	-3.4	3.1	-12.9
COc1ccc(C(=O)Nc2cccc([N+](=O)[O-])c2)cc1Br	-0.3	-2.4	1.2	-4.0	5.7	-0.2
CC(=O)Nc1ccc(CCCCc2ccc(NC(C)=O)cc2)cc1	3.2	4.0	2.3	-3.2	-3.6	2.7
O=C(Cn1c(=O)c2cccn2c2ccc(F)cc21)N1CCN(c2ccc(F)cc2)CC1	-9.9	-2.5	2.0	2.6	28.2*	-5.3
CCc1nnc(NC(=O)c2ccc(S(=O)(=O)N(CC)Cc3ccccc3)cc2)o1	1.8	5.1	1.3	6.5	-0.7	-4.6
Cc1ccc(CNc2ccc(N3CCOCC3)cc2)cc1	5.8	4.4	1.7	-19.6	-0.8	13.9*
O=c1oc2c(CN3CCOCC3)c(O)ccc2c2c1CCC2	-0.9	-2.6	0.2	13.3	0.9	5.5
O=C(c1ccc(Br)o1)N1CCN(C23CC4CC(CC(C4)C2)C3)CC1	-7.5	-8.3	2.3	30.8*	8.6	-14.8
SMILES	CHRM5 PAM	M5 ag	CHRM4 agonist	CHRM4 antagonist	CHRM5 antagonist	M4 PAM
CCCc1cc(=O)[nH]c(SCC(=O)N(C)CC(=O)Nc2ccc(F)cc2)n1	-0.2	-1.2	-0.6	-0.7	4.3	-2.6
Cn1c(N=Nc2ccc(N3CCOCC3)cc2)[n+](C)c2ccccc21	1.8	2.6	-0.5	2.1	-0.9	3.1
CC(O)(c1ccc(F)c(F)c1)c1nc(-c2ccoc2)cs1 (stereo not drawn)	-1.2	-0.4	1.1	-9.1	-0.5	3.5
CC(C)CNc1nc(N)c([N+](=O)[O-])c(NCC2CCCO2)n1 (stereo not drawn)	10.7	-1.0	1.5	0.9	-6.3	35.4*
O=C(Nc1nc(-c2ccccc2)cs1)c1ccco1	-0.9	10.7	0.2	6.9	-8.0	-5.0
O=C1NC[C@@H](CCCCN2C[C@H](Cc3ccc(O)cc3)N(CCc3ccc(O)cc3)C(=O)C2=O)N(CC2CCCCC2)C1=O	3.7	1.3	6.1	-3.2	-5.6	0.8
CCc1ccc(NC(=O)CCCN2C(=O)C3CC=CCC3C2=O)cc1 (stereo not drawn)	-8.5	-8.0	1.8	-12.7	29.0*	3.9
COc1ccccc1-n1c(SCC(N)=O)nc2sc3c(c2c1=O)CCC3	8.5	-1.4	-0.5	2.1	3.2	6.3
COc1cccc(-c2c(C(=O)O)cc(O)c3ccc(OC)cc23)c1	2.7	-3.9	1.1	-15.4	18.8	5.0
Cc1ccc(C)c(S(=O)(=O)N2CCC(c3nc4c(nnn4Cc4ccc(F)cc4)c(=O)[nH]3)CC2)c1	0.7	-2.6	-0.4	49.0*	3.6	-21.7
O=C(Nc1ccc(Nc2ccccc2)cc1)c1ccc(Br)cc1	-3.5	0.7	0.5	6.6	3.3	2.1
COc1cc(OC)c(-c2c3cc(O)c(=O)cc-3oc3cc(O)c(O)cc23)cc1OC	-20.4	326.2*	211.8*	51.8*	53.8*	-17.2
COc1cc(N=C2C(=O)N3c4c(cccc42)C(C)=CC3(C)C)cc(OC)c1	4.3	26.8*	2.2	-17.2	-10.7	9.6
O=C(c1cccs1)N1CCc2ccccc2C1	1.4	-8.1	0.7	-11.6	-8.7	2.7
Cc1ccccc1CS(=O)(=O)c1nnc([C@H](CC(C)C)NC(=O)OC(C)(C)C)o1	5.3	0.9	1.6	28.2*	-0.8	-11.3
CN1CCN(C2=Nc3ccccc3Oc3ccc(Cl)cc32)CC1	-19.2	-1.2	1.5	37.4*	71.8*	-16.5
C[C@H]1CN=C(N(C)C)N1CCCC1CCCCC1	-14.4	-10.8	0.1	9.9	0.1	-9.8
